Bioassay records: PubChem, several laboratories
SENP1 FRET inh = blocks the human SENP1 SUMO protease catalytic domain; Q9P0U3; recombinant SENP1 catalytic domain, CyPet-SUMO1-YPet FRET cleavage; inhibition, % at 10 µM; hit rate 0.21% among 360,000;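 active = inhibition at least 30% at 10 µM, raw YFP signal under a set limit, fluorescence ratio 0.5 to 1.5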;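 also: 0% = enzyme with DMSO and 100% = no enzyme wells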
Target sequence (Q9P0U3 419-644 limits assumed): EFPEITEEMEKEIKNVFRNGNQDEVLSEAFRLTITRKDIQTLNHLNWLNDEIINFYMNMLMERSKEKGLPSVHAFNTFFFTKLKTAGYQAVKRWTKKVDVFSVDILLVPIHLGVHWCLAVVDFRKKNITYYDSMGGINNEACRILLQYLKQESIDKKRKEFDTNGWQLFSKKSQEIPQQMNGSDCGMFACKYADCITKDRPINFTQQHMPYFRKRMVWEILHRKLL
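Material – human SENP1 catalytic domain · Input – SENP1 enzyme, 20 pM final · Compound dosing – single concentration of 10 µM compound, 0.5% DMSO final · Timing – enzyme reaction for 50 min at room temperature, dark · Measured by – FRET fluorescence in CFP and YFP emission channels · Control set – no-enzyme wells low, DMSO-plus-enzyme wells high control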
NR3A LBD binder = NR3A (human) ligand-binding domain modulation; NR3A LBD differential scanning fluorimetry, Tm shift; 0% = protein alone, 100% = glycine-bound protein; Tm shift relative to glycine control, % at 25 µM; hit rate 2.5% among 340,000; AID 1259313;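 active = melting temperature shift of at least 10% of the positive control shift, at one fixed dose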
Arr AP2 block = human beta-arrestin and AP2 interaction inhibition; FITC-arrestin peptide / GST-AP2 beads, flow cytometry; AP2 beta2 appendage carries R879A mutation; hit rate 0.31% among 340,000; AID 504490; inhibition, % at 10 µM;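 active = inhibition above a set limit, near 3 SD of compounds lacking own fluorescence, cut at about 54% in these data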;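 also: plate controls were DMSO wells for no effect and 5 µM unlabelled arrestin peptide for full effect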
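System: GST-AP2 R879A glutathione beads | Also added: FITC-arrestin peptide, 50 nM | Times: 12 min plus 1 h, RT | Signal: Bead flow cytometry, FITC channel | Buffer or medium: PBS with 0.05% Tween 20 and 0.1% BSA | Read-out basis: Percent drop in bead-associated FITC signal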
iPSC survival up = increases survival of single human iPS cells; hiPSC single-cell survival, ATPlite luminescence; 100% = ROCK inhibitor wells, 0% = DMSO; survival enhancement, % at 20 µM; hit rate 0.044% among 360,000; in the data active = survival enhancement above about 18%;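 also: cells exposed to compounds for 16 hours before the ATP read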
FAS TE block = FAS thioesterase (human) inhibition; P49327; recombinant FAS-TE, OMFH fluorogenic substrate, fluorescence endpoint; inhibition, % at 15 µM; hit rate 0.67% among 360,000; AID 602261;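 active = compounds whose normalised, plate-corrected inhibition of enzyme fluorescence in the single-dose primary screen is 50% or more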;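 also: 0% = DMSO with enzyme and 100% = substrate without enzyme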
Cardio protect = modulators protecting cardiomyocytes from myocardial damage; protection from H2O2 cell death, % at 20 µM; hit rate 0.63% among 360,000; H9c2 cardiomyocytes, H2O2 injury protection, ATPLite, 2 h;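 active = compounds giving at least 50% protection of heart cells from peroxide-induced death in the single-dose screen, raw or plate-pattern-corrected value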;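 also: 0% = DMSO wells with peroxide and 100% = DMSO wells without peroxide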
Numbers without * were called inactive; nt = no result given. Compounds with a hit are over-represented: about 4% of the library has one in this group of screens.

SMILES	SENP1 FRET inh	NR3A LBD binder	Arr AP2 block	iPSC survival up	FAS TE block	Cardio protect
CC(C)(C)C(=O)Nc1ccc(S(=O)(=O)N2CCC(c3nc4ccccc4[nH]3)CC2)cc1	2.5	20.4*	-2.0	1.1	1.2	2.1
Cc1ccc(NC(=O)c2cc3cccc([N+](=O)[O-])c3[nH]2)cc1	2.3	33.4*	12.4	-0.1	18.8	-10.6
O=C(O)/C=C/C(=O)Nc1ccc(Oc2ccccc2)cc1	-1.0	0.9	30.6	0.5	-3.9	5.8
COc1ccc(OC)c(N2C(=O)c3ccccc3C2c2nnnn2-c2ccc3c(c2)OCCO3)c1 (stereo not drawn)	2.2	nt	nt	-0.5	-15.9	nt
CCOC(=O)c1nn(-c2ccccc2)c2nnc(Cc3ccc(Cl)cc3)c(=O)n12	2.3	-4.3	-1.2	-0.6	12.3	-5.3
O=C(NCc1ccccc1)C1C(c2ccccc2)=Nc2ccccc2N1C(=O)c1cnccn1 (stereo not drawn)	21.6	nt	nt	nt	nt	nt
CNc1oc(-c2ccc(OCc3ccccc3)cc2)nc1C#N	-1.8	32.9*	-41.5	0.7	9.6	-11.5
CCCC(=O)Nc1ccc(Nc2ccccc2)cc1	2.7	10.1*	-2.5	-0.8	-4.4	-2.5
Cc1ccccc1C(=O)NCCN1CCC(n2c(=O)[nH]c3ccccc32)CC1	1.9	nt	nt	-1.0	-13.9	nt
COc1ccc(CN(CCCn2cnc3c(OC)ncnc32)CCCn2cnc3c(OC)ncnc32)cc1	1.6	nt	nt	3.3	-7.4	4.9
N=c1c(S(=O)(=O)c2ccccc2)cc2c(=O)n3ccccc3nc2n1C1CCCC1	-28.9	-24.4	17.1	-0.3	21.3	-4.1
CC(=O)NCCNc1nc2cc(-c3ccccc3CO)sc2c(=O)n1C	-2.1	nt	nt	4.2	-1.1	-9.1
Cc1ccc(-n2c(N)c(C#N)c(-c3ccc(Cl)cc3)c(C#N)c2=O)cc1	-3.1	20.0*	6.6	1.3	-3.5	-0.7
O=C(c1cccs1)c1c[nH]cc1-c1ccccc1	-0.9	0.5	1.3	-0.3	-2.3	2.6
CC(=O)NC(c1cc(F)c2cccnc2c1O)C1CC1 (stereo not drawn)	-0.4	-0.2	1.8	-1.0	-11.0	55.3*
COc1ccc(-c2nn(-c3ccccc3)cc2/C=C/C(=O)OCC(=O)Nc2cccc(C#N)c2)cc1	-1.4	25.2*	1.4	-2.1	1.6	11.2
CCOC(=O)N(C)c1c(CC)nc2c(OCc3ccccc3C)cccn12	-4.8	nt	nt	-1.9	2.3	2.3
Cc1nnc2nc(-c3ccccc3)nc(-c3ccccc3)n12	2.3	11.8*	6.1	-0.5	12.3	4.4
O=C(N/N=C/c1c[nH]c2ccccc12)c1ccc(Br)cc1	-1.3	29.8*	3.8	1.3	7.4	-9.3
O=C(NCCc1c[nH]c2ccccc12)C(=O)c1c[nH]c2ccccc12	0.5	24.6*	8.9	-0.4	0.8	-4.4
COc1ccc2nc(Nc3nc4cc5c(cc4s3)OCO5)sc2c1	-26.0	14.4*	32.3	-2.1	0.9	1.1
Cc1ccc(N2C(=O)N(CC(=O)c3cc(C)ccc3C)C(=O)C2C)cc1 (stereo not drawn)	2.5	12.7*	0.4	4.5	17.8	-7.0
CCCC(=O)N1CCC1(C)C(=O)NS(=O)(=O)c1ccccc1 (stereo not drawn)	0.2	nt	nt	-0.6	-6.9	2.7
O=C(Nc1cccc(Br)c1)c1ccn[nH]1	1.6	26.9*	4.8	1.3	-13.6	-1.3
CCc1nc2ccc(C(=O)NCCCn3ccnc3)cn2c1N(C)CCC(C)C	-5.6	nt	nt	15.5	-11.0	-2.3
SMILES	SENP1 FRET inh	NR3A LBD binder	Arr AP2 block	iPSC survival up	FAS TE block	Cardio protect
Cc1ccc(NC(=O)c2cc3c(s2)CCCC3)cc1	-4.1	-3.8	3.4	-0.1	9.1	-11.2
CCOc1ccc(C(=O)Nc2ccc(Cl)cn2)cc1Cl	2.1	25.2*	-0.8	0.6	17.5	-7.4
Cc1cc(O)c(C)c(O)c1/C=N/NC(=O)c1cccnc1	-23.9	-8.2	23.1	-0.3	0.1	51.3*
COc1ccc2nc(SCC(=O)Nc3ccccc3)[nH]c2c1	0.8	17.2*	1.1	1.0	14.0	0.2
O=C(Nc1ccc2nccnc2c1)Nc1ccccc1Cl	-7.1	-10.8	1.1	1.2	-7.3	-3.3
CC(=O)OC1C(=O)N(Cc2ccccc2)C1c1ccc(C)cc1 (stereo not drawn)	0.5	0.3	24.7	-0.3	0.6	0.0
Nc1c2c(nc3ccc(Br)cc13)N(c1ccccc1)CC2	-20.1	10.1*	13.1	6.5	10.3	-6.8
CC(C)[C@H](NC(=O)c1ccc(Cl)cc1)C(=O)Nc1cccc(S(=O)(=O)N2CCOCC2)c1	2.0	nt	nt	-1.3	1.1	-4.2
O=C(COC(=O)Cc1n[nH]c(=O)c2ccccc12)Nc1ncc(Cl)cc1Cl	3.4	-1.3	-2.7	-0.5	-6.0	66.8*
COc1cc2c(C#CCCCO)c(-c3ccsc3)oc(=O)c2cc1OC	-3.7	-1.8	nt	0.4	-1.6	68.5*
Cc1ccn(CCC(=O)N2CCCC(N3CCN(c4ccccc4C)CC3)C2)n1 (stereo not drawn)	-1.0	nt	nt	-0.6	-1.3	-2.3
CC1CN(c2nn3c(=O)c4ccccc4nc3c3ccccc23)CC(C)O1 (stereo not drawn)	-6.1	-2.8	-6.9	-2.0	-4.4	65.2*
COC(=O)c1ccc(-n2nnnc2SCC(=O)N2CCCCC2)cc1	2.3	37.4*	9.0	-0.1	-6.5	-1.5
O=C(Nc1ccc(Cl)cn1)Nc1ccc(Cl)cn1	0.4	29.5*	4.7	0.4	-1.0	-19.9
Cc1cc(Br)cc(C)c1OCC(=O)NNC(=O)c1cccs1	1.6	13.1*	43.3	-0.2	0.9	4.9
CC(C)(C)OC(=O)NCCCC[C@H](NC(=O)c1nc[nH]c1C(=O)NCc1ccc(CNC(=O)OC(C)(C)C)cc1)C(=O)OC(C)(C)C	-1.7	-4.4	-0.5	-1.3	11.7	0.6
Cc1cccc(C(=O)NCC(=O)OCC(=O)N(C)CC(=O)Nc2ccc(F)cc2)c1	1.1	-2.0	-3.6	0.2	-8.5	-1.0
Cc1ccc(NC(=O)C2(C)CCN2C(=O)Cc2ccc(C(C)C)cc2)cc1 (stereo not drawn)	1.9	nt	nt	-0.9	19.3	-20.8
COc1ccc(NC(=O)c2cc(-c3cc(Cl)ccc3OC)n[nH]2)c(OC)c1	1.7	nt	nt	-1.0	17.3	41.1
Cc1ccc(NC(=O)C2(C)CCN2C(=O)Cc2ccccc2)cc1C (stereo not drawn)	0.2	nt	nt	-2.7	-0.1	-1.5
COP(=O)(OC)C(Nc1ccc(C)cc1)c1ccc([N+](=O)[O-])cc1 (stereo not drawn)	1.4	15.1*	22.4	0.4	-3.7	7.7
CCCCNC(=O)c1nc(C2CCN(S(=O)(=O)c3cccc(C(F)(F)F)c3)CC2)oc1-c1ccccc1	-0.2	nt	nt	-0.7	20.5	-3.2
